Test results reported in ChEMBL document CHEMBL1140712 (J Med Chem, 2008).

Legend:
Rattus norvegicus [1] = assay: Reduction of food intake in Sprague-Dawley rat at 25 umol/kg, po after 2 hrs relative to control; format: functional
Method in brief: (§1)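 Male Sprague-Dawley rats, caged singly, kept 2 weeks on a reverse light cycle, freely fed, eight per group. Oral gavage of vehicle or compound 1 h before the dark cycle. Food intake measured 2 h postdose and compared with vehicle control.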

Rattus norvegicus [2] = assay: Reduction of food intake in Sprague-Dawley rat at 100 umol/kg, po after 2 hrs relative to control; format: functional; method in brief: as §1
Rattus norvegicus [3] = assay: Reduction of food intake in Sprague-Dawley rat at 12.5 umol/kg, po after 2 hrs relative to control; format: functional; method in brief: as §1
Rattus norvegicus [4] = assay: Reduction of food intake in Sprague-Dawley rat at 50 umol/kg, po after 2 hrs relative to control; format: functional; method in brief: as §1
[5] = molecular target: 5-hydroxytryptamine receptor 2A (Homo sapiens, UniProt P28223); assay: Agonist activity at human 5HT2A receptor expressed in HEK293 cells assessed as intracellular IP3 accumulation; format: functional, cell-based
Method in brief: (§2)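 Functional agonist assay read out as [3H]phosphoinositol turnover; potency expressed as pEC50.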

[6] = molecular target: T1, 5-hydroxytryptamine receptor 2C (Homo sapiens, UniProt P28335); assay: Agonist activity at human 5HT2C receptor expressed in HEK293 cells assessed as intracellular IP3 accumulation; format: functional, cell-based; method in brief: as §2
T1 sequence (P28335 whole entry): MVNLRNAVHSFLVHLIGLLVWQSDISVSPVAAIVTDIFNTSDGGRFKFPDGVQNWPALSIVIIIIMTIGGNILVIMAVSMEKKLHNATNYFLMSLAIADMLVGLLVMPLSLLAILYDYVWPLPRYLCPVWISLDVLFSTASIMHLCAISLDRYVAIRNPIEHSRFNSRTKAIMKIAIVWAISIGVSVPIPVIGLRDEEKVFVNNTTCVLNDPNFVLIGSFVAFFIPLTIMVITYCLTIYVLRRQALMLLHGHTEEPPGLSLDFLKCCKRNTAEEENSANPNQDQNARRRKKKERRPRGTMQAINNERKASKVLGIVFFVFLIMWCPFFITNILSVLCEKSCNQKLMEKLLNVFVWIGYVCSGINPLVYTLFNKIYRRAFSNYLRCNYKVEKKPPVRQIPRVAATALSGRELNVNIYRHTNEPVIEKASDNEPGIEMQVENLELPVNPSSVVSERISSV

[7] = molecular target: 5-hydroxytryptamine receptor 2B (Homo sapiens, UniProt P41595); assay: Agonist activity at human 5HT2B receptor expressed in HEK293 cells assessed as intracellular IP3 accumulation; format: functional, cell-based; method in brief: as §2
Homo sapiens = organism: Homo sapiens; assay: Selectivity ratio of pEC50 for human 5HT2B to pEC50 for human 5HT2C
[8] = molecular target: Serotonin 2 receptors; 5-HT2a & 5-HT2c (Homo sapiens) (UniProt P28223+P28335); assay: Selectivity ratio of pEC50 for human 5HT2A to pEC50 for human 5HT2C
[9] = AUC (0-infinity) in Sprague-Dawley rat at 10 mg/kg, po; format: ADME, organism-based; design: time infinity, dose 10 mg/kg, route oral; conditions: plasma
Rattus norvegicus [10] = assay: Reduction of body weight in Sprague-Dawley rat at 9 mg/kg, po, bid after 28 days relative to control; format: functional; design: scale not given: the % may be the effect or the level left
Method in brief: (§3)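 Adult male Sprague-Dawley rats (250–400 g), caged separately with free access to food and water. Oral gavage of vehicle or drug for 28 days, with arms of 9, 18 and 36 mg/kg twice daily and 18 mg/kg once daily. Daily food intake and body weight recorded and compared with vehicle control.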

Rattus norvegicus [11] = organism: Rattus norvegicus; assay: Reduction of food intake in Sprague-Dawley rat after 6 hrs relative to control; format: functional
Method in brief: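 Male Sprague-Dawley rats, individually caged after 2 weeks on a reverse light cycle, freely fed, eight per group. Dosed by oral gavage 1 h before the dark cycle. Food intake measured 6 h postdose versus vehicle-treated rats.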

Rattus norvegicus [12] = assay: Reduction of body weight in Sprague-Dawley rat at 36 mg/kg, po, bid after 28 days relative to control; format: functional; design: scale not given: the % may be the effect or the level left; method in brief: as §3
[13] = Oral bioavailability in Sprague-Dawley rat at 10 mg/kg; format: ADME, organism-based; conditions: in vivo
[14] = Tmax in Sprague-Dawley rat at 10 mg/kg, po; format: ADME, organism-based; design: dose 10 mg/kg, route oral; conditions: in vivo
[15] = Half life in Sprague-Dawley rat at 10 mg/kg, po; format: ADME, organism-based; design: dose 10 mg/kg, route oral; conditions: in vivo
Rattus norvegicus [16] = assay: Reduction of body weight in Sprague-Dawley rat at 18 mg/kg, po, bid after 28 days relative to control; format: functional; design: scale not given: the % may be the effect or the level left; method in brief: as §3
[17] = AUC (0-infinity) in Sprague-Dawley rat at 5 mg/kg, iv; format: ADME, organism-based; design: time infinity, dose 5 mg/kg, route intravenous; conditions: plasma
[18] = Clearance in Sprague-Dawley rat at 5 mg/kg, iv; format: ADME, organism-based; design: dose 5 mg/kg, route intravenous; conditions: in vivo
Rattus norvegicus [19] = assay: Reduction of body weight in Sprague-Dawley rat at 18 mg/kg, po, qd after 28 days relative to control; format: functional; design: scale not given: the % may be the effect or the level left; method in brief: as §3
[20] = Volume of distribution at steady state in Sprague-Dawley rat at 5 mg/kg, iv; format: ADME, organism-based; design: dose 5 mg/kg, route intravenous; conditions: in vivo, read-out: Vdss
[21] = Cmax in Sprague-Dawley rat at 10 mg/kg, po; format: ADME, organism-based; design: dose 10 mg/kg, route oral; conditions: in vivo
[22] = Half life in Sprague-Dawley rat at 5 mg/kg, iv; format: ADME, organism-based; design: dose 5 mg/kg, route intravenous; conditions: in vivo

Sequence of 5-hydroxytryptamine receptor 2A (P28223 whole entry): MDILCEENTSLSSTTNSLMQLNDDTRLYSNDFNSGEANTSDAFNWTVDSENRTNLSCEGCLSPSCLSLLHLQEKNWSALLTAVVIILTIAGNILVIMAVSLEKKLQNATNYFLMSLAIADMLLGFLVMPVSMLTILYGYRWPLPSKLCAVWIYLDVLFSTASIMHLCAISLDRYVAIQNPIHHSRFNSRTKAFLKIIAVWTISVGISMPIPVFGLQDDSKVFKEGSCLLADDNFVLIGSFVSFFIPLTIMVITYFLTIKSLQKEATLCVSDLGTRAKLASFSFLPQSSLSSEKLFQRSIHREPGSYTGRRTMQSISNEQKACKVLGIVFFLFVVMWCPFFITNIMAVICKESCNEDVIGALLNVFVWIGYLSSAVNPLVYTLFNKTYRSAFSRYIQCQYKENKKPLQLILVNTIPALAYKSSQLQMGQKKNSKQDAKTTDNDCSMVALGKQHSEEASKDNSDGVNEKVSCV
Sequence of Serotonin 2 receptors; 5-HT2a & 5-HT2c (Homo sapiens) (P28223 whole entry, looked up, one chain of several): as the sequence (P28223 whole entry) above
Sequence of 5-hydroxytryptamine receptor 2B (P41595 whole entry): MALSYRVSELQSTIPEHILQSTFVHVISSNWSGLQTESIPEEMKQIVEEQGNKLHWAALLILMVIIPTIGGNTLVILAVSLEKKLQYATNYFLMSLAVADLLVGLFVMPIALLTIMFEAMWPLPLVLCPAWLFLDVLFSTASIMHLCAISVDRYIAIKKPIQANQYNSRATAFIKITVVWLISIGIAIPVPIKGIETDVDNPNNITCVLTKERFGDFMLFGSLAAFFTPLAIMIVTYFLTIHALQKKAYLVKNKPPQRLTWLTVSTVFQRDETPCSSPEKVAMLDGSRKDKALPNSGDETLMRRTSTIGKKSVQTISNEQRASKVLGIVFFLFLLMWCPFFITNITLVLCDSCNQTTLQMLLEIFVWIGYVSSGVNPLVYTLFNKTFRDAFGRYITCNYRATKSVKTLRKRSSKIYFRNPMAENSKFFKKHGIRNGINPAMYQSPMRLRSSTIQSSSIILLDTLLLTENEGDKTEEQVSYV

SMILES | inhibition in vivo at 25 µmol/kg (Rattus norvegicus [1]) [%] | inhibition in vivo at 100 µmol/kg (Rattus norvegicus [2]) [%] | inhibition in vivo at 50 µmol/kg (Rattus norvegicus [4]) [%] | EC50 [5] [nM] | EC50 [6] [nM] | EC50 [7] [nM] | Selectivity ratio (Homo sapiens) | Selectivity ratio [8] | also measured
C[C@@H]1CNCCc2ccc(Cl)cc21 | 26 | 73 | 41 | – | – | – | – | – | inhibition in vivo at 12.5 µmol/kg (Rattus norvegicus [3]): 7%
C[C@H]1CNCCc2ccc(Cl)c(Cl)c21 | – | – | – | 2510 | 316 | > 10000 | – | – | –
CC1CNCCc2c(Cl)cc(Cl)cc21 (centres undefined) | – | – | – | 126 | – | 794 | 1.6 | 0.8 | –
Clc1ccc2c(c1)CCNCC2 | 63 | 85 | 68 | 100 | 12.6 | – | 1.9 | 0.9 | –
C[C@@H]1CNCCc2ccc(Cl)c(Cl)c21 | 19 | 69 | 41 | 126 | 3.16 | 1260 | 2.6 | 1.6 | –
c1ccc2c(c1)CCNCC2 | – | – | – | > 10000 | 3160 | > 10000 | – | – | –
C[C@H]1CNCCc2cc(Cl)c(Cl)cc21 | 16 | 66 | 40 | 10 | 3.98 | 39.8 | 1 | 0.4 | –
C[C@@H]1CNCCc2cc(Cl)c(Cl)cc21 | 54 | 74 | 58 | 100 | 7.94 | 251 | 1.5 | 1.1 | –
C[C@@H]1CNCCc2ccc(Cl)c(F)c21 | – | – | – | 1000 | 3.98 | > 10000 | > 3.4 | 2.4 | –
CC[C@H]1CNCCc2ccc(Cl)cc21 | – | – | – | 251 | 39.8 | 251 | 0.8 | 0.8 | –
CC[C@@H]1CNCCc2ccc(Cl)cc21 | – | – | – | 316 | 20 | 631 | 1.5 | 1.2 | –
C[C@H]1CNCCc2ccc(C(F)(F)F)cc21 | 22 | – | 41 | 126 | 7.94 | 501 | 1.8 | 1.2 | inhibition in vivo at 12.5 µmol/kg (Rattus norvegicus [3]): 14%
C[C@@H]1CNCCc2ccc(C(F)(F)F)cc21 | 18 | – | 45 | 100 | 10 | 794 | 1.9 | 1 | inhibition in vivo at 12.5 µmol/kg (Rattus norvegicus [3]): 16%
CC1(C)CNCCc2ccc(Cl)cc21 | – | – | – | 1580 | 200 | > 10000 | – | – | –
C[C@H](N)Cn1ccc2cc(F)c(Cl)cc21 | – | – | – | 50.1 | 3.98 | 1.58 | -0.4 | 1.1 | –
CC1CNCCc2ccc(C(F)(F)F)cc21 (racemic) | – | – | – | – | 6.31 | 794 | 2.1 | 1.2 | –
CC1CNCCc2ccc(Cl)c(Cl)c21 (racemic) | – | – | – | 200 | 7.94 | 1580 | 2.3 | 1.4 | –
CC1CNCCc2ccc(F)cc21 (racemic) | – | – | – | – | 398 | > 10000 | – | – | –
CC1CNCCc2cc(Cl)c(Cl)cc21 (racemic) | 33 | 60 | 44 | 20 | – | 50.1 | 1.1 | 0.7 | –

SMILES | inhibition in vivo at 25 µmol/kg (Rattus norvegicus [1]) [%] | inhibition in vivo at 100 µmol/kg (Rattus norvegicus [2]) [%] | inhibition in vivo at 50 µmol/kg (Rattus norvegicus [4]) [%] | EC50 [5] [nM] | EC50 [6] [nM] | EC50 [7] [nM] | Selectivity ratio (Homo sapiens) | Selectivity ratio [8] | also measured
CC1CNCCc2ccc(Cl)cc21 (racemic) | 52 | 81 | 62 | – | – | – | – | – | –
COc1ccc2c(c1)CCNCC2C (racemic) | – | – | – | > 10000 | 1260 | > 10000 | – | – | –
CC1CNCCc2cc(Cl)ccc21 (racemic) | – | – | – | 158 | 25.1 | 501 | 1.3 | 0.8 | –
COc1cc2c(cc1Cl)C(C)CNCC2 (racemic) [listing 1 of 2 here] | 38 | 71 | 52 | 63.1 | 7.94 | 63.1 | – | – | –
CC1CNCCc2cccc(Cl)c21 (racemic) | – | – | – | > 10000 | 794 | > 10000 | – | – | –
CC1CNCCc2cc(F)c(Cl)cc21 (racemic) | 30 | 58 | 41 | 63.1 | 6.31 | 316 | 1.7 | 1 | –
COc1ccc2c(c1)C(C)CNCC2 (racemic) | – | – | – | 251 | 200 | 5010 | – | – | –
CC1CNCCc2c(Cl)cccc21 (racemic) | – | – | – | > 10000 | 794 | > 10000 | – | – | –
CC1CNCCc2ccccc21 (racemic) | – | – | – | – | 316 | 3980 | – | – | –
CC1CNCCc2ccc(Cl)c(F)c21 (racemic) | – | – | – | 794 | 20 | 2510 | 2.1 | 1.6 | –
COc1cc2c(cc1Cl)CCNCC2C (racemic) | – | – | – | 100 | 50.1 | 200 | 0.6 | 0.3 | –
CC1CNCCc2ccc(Br)cc21 (racemic) | – | – | – | 501 | 10 | 2000 | 2.3 | 1.7 | –
COc1cc2c(cc1Cl)C(C)CNCC2 (racemic) [listing 2 of 2 here] | – | – | – | – | – | – | 0.9 | 0.9 | –
COc1cc2c(cc1Cl)C(C)CNCC2 (single isomer, unassigned; form 1) [listing 1 of 2 here] | 32 | 43 | 36 | 200 | 7.94 | 398 | – | – | –
COc1cc2c(cc1Cl)C(C)CNCC2 (single isomer, unassigned; form 1) [listing 2 of 2 here] | – | – | – | – | – | – | 1.7 | 1.4 | –
COc1cc2c(cc1Cl)C(C)CNCC2 (single isomer, unassigned; form 2) [listing 1 of 2 here] | 60 | 77 | 66 | 31.6 | 6.31 | 39.8 | – | – | –
COc1cc2c(cc1Cl)C(C)CNCC2 (single isomer, unassigned; form 2) [listing 2 of 2 here] | – | – | – | – | – | – | 0.8 | 0.7 | –
C[C@H]1CNCCc2ccc(Cl)cc21 [LORCASERIN] | 58 | 82 | 77 | – | – | – | – | – | AUC(0-inf) [9]: 1400 ng·h/mL; Activity (Rattus norvegicus [10]): 15.75%; ED50 (Rattus norvegicus [11]): 18 mg/kg; Activity (Rattus norvegicus [12]): 8.5%; bioavailability [13]: 86%; Tmax [14]: 30 min; half-life [15]: 222 min; Activity (Rattus norvegicus [16]): 14.03%; AUC(0-inf) [17]: 800 ng·h/mL; clearance [18]: 102 mL/min/kg; inhibition in vivo at 12.5 µmol/kg (Rattus norvegicus [3]): 34%; Activity (Rattus norvegicus [19]): 17.02%; Vd [20]: 18 L/kg; Cmax [21]: 260 ng/mL; half-life [22]: 186 min
C[C@H](N)Cc1cccc(C(F)(F)F)c1 [NORDEXFENFLURAMINE] | – | – | – | 200 | 25.1 | 15.8 | -0.2 | 0.9 | –
